Measurements gathered from unrelated publications.
Compare with care: the assays were run in different laboratories.
Target: Ephrin type-A receptor 5 (EPHA5, Homo sapiens, UniProt P54756)

SMILES | observed | action | technique | tested at | measurement | value
Cn1cc(-c2cc(F)cc(N3CCn4c(cc5c4CCCC5)C3=O)c2CO)cc(Nc2ccc(N3CCN(C4COC4)CC3)cn2)c1=O | enzyme activity | inhibitor |  | 0.1 µM | inhibition | 11%
COc1ncccc1-c1cnn2ccc(N3CCN(C(=O)OC(C)C)CC3)nc12 | binding |  | competition with immobilised ligand | 1 µM | remaining binding | 100%
Cc1nn(C)cc1-c1nc2c(N3CCN(Cc4ccc(Cl)cc4)CC3)c(Cl)cnc2[nH]1 | binding |  | competition with immobilised ligand | 1 µM | remaining binding | 100%
COc1cc(Nc2ncc(F)c(Nc3ccc4c(n3)NC(=O)C(C)(C)O4)n2)cc(OC)c1OC | binding |  | competition with immobilised ligand | 10 µM | inhibition | 64%
O=c1[nH]c2ccccc2n1C1CCN(Cc2ccc(-c3[nH]c4cc5ncnc5cc4nc3-c3ccccc3)cc2)CC1 | cell-free assay |  |  | 0.5 µM | remaining signal | 102%
Cn1cncc1[C@@](O)(COc1ccc(C#N)cc1-c1ccc(OC(F)(F)F)cc1)c1ccc(C#N)cc1 | cell-free assay |  | competition with immobilised ligand | 1 µM | remaining binding | 67%
C#Cc1n[nH]c2c(-c3cn([C@@H](C)c4ccccn4)c(=O)[nH]c3=O)cc(F)cc12 | enzyme activity | inhibitor |  | 0.1 µM | inhibition | 8.9%
Cn1cc(-c2cccc(N3CCc4c(sc5c4CC(C)(C)C5)C3=O)c2CO)cc(Nc2ccncn2)c1=O | enzyme activity | inhibitor |  | 1 µM | inhibition | 1%
CC(C)(C)c1cc(C=C(C#N)C#N)cc(Br)c1O | enzyme activity | inhibitor |  | 0.5 µM | remaining activity | 106%
C#Cc1n[nH]c2c(-c3cn([C@@H](C)c4ccccc4)c(=O)[nH]c3=O)cc(F)cc12 | enzyme activity | inhibitor |  | 0.1 µM | inhibition | 5.4%
